Reference: ChEMBL document CHEMBL1154266, “Synthesis, conformational analysis, and biological evaluation of 19-nor-vitamin D3 analogues with A-ring modifications” (J Med Chem, 2009)
Several values for one entry are separate records, joined by “and”; a condition that tells them apart may be missing. Identical values can stand only once.

Experiments:
[1] = biological target: T1, Vitamin D3 receptor (Sus scrofa) (UniProt A3RGC1); experiment: Ratio of 1-alpha,25-(OH)2D3 to compound affinity for binding to VDR in pig intestinal mucosa
T1 sequence (whole entry): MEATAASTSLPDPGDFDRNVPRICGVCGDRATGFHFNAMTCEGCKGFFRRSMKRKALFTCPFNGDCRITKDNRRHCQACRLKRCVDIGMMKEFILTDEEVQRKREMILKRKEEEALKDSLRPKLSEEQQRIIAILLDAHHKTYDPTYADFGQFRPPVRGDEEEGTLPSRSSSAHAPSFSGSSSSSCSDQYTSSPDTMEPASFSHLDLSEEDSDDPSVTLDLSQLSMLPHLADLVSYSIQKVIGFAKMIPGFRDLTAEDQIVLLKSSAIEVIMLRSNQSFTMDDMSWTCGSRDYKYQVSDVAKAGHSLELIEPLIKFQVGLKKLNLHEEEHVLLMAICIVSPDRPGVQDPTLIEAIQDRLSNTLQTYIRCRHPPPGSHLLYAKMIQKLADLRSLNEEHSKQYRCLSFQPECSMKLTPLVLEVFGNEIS

[2] = biological target: T1, Vitamin D3 receptor (Sus scrofa); experiment: Displacement of [3H]1-alpha,25-(OH)2D3 from VDR in pig intestinal mucosa at EC50 relative to 1-alpha,25-(OH)2D3; format: tissue-based
In short: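 Binding to vitamin D receptor (VDR), […]. Values are mean ± SD, n = 3.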

Mus musculus [3] = experiment: Toxicity in NMRI mouse assessed as increase in serum calcium level at 0.1 ug/kg, ip daily for 7 consecutive days measured after day 7 by colorimetric assay; format: organism-based; conditions: in vivo, 0.0001 mg/kg
In short: (§1)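 Mice received a daily injection of compound. The calcemic effect was read as the percent increase in serum calcium levels.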

[4] = Toxicity in ip dosed NMRI mouse assessed as maximum tolerable dose inducing minimal increase in serum calcium level administered daily for 7 consecutive days measured after day 7 by colorimetric assay; format: organism-based; conditions: in vivo
MCF7 [5] = experiment: Antiproliferative activity against human MCF7 cells at EC50 after 72 hrs by [3H]thymidine incorporation assay relative to 1-alpha,25-(OH)2D3; format: functional
In short: (§2)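 MCF-7 breast cancer cells; proliferation read by [³H]thymidine incorporation. Inhibition was scored at 10^-6 M, and the concentration giving half-maximal response was derived. Values are mean ± SD, n = 3.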

Mus musculus [6] = experiment: Toxicity in NMRI mouse assessed as increase in serum calcium level at 100 ug/kg, ip daily for 7 consecutive days measured after day 7 by colorimetric assay; format: organism-based; conditions: in vivo, 0.1 mg/kg; in short: as §1
MCF7 [7] = experiment: Antiproliferative activity against human MCF7 cells at 1 uM after 72 hrs by [3H]thymidine incorporation assay; format: functional; in short: as §2
MCF7 [8] = experiment: Ratio of 1-alpha,25-(OH)2D3 to compound antiproliferative activity against human MCF7 cells at EC50 after 72 hrs by [3H]thymidine incorporation assay; format: functional
Mus musculus [9] = experiment: Toxicity in NMRI mouse assessed as induction of calcemic effect at 100 ug/kg, ip daily for 7 consecutive days measured after day 7 by colorimetric assay; format: organism-based; conditions: in vivo, 0.1 mg/kg; in short: as §1
Mus musculus [10] = experiment: Toxicity in NMRI mouse assessed as induction of calcemic effect at 20 ug/kg, ip daily for 7 consecutive days measured after day 7 by colorimetric assay; format: organism-based; conditions: in vivo, 0.02 mg/kg; in short: as §1
Mus musculus [11] = experiment: Toxicity in NMRI mouse assessed as induction of calcemic effect at 40 ug/kg, ip daily for 7 consecutive days measured after day 7 by colorimetric assay; format: organism-based; conditions: in vivo, 0.04 mg/kg; in short: as §1

Activity [2]	Structure (SMILES)	Activity (MCF7 [5])	also measured
20% and 10%	C[C@H](CCCC(C)(C)O)[C@H]1CC[C@H]2/C(=C/C=C3C[C@@H](O)C(O)[C@H](O)C3)CCC[C@]12C (stereo not given in full) [listing 1 of 2 here]		Ratio [1]: 5 and 10
	C=C1/C(=C\C=C2/CCC[C@]3(C)[C@@H]([C@H](C)CCCC(C)(C)O)CC[C@@H]23)C[C@@H](O)C[C@@H]1O [CALCITRIOL]		Activity (Mus musculus [3]): 27%; MTD at 7 days [4]: 0.0001 mg/kg/day
	C[C@H](CCCC(C)(C)O)[C@H]1CC[C@H]2/C(=C/C=C3C[C@@H](O)C(O)[C@H](O)C3)CCC[C@]12C (stereo not given in full) [listing 2 of 2 here]	5%	
	[H][C@@]12CC[C@]([H])([C@H](C)CCCC(C)(C)O)[C@@]1(C)CCC/C2=C\C=C1\C[C@@H](O)[C@H](O)[C@H](O)C1 (stereo not given in full)	20%	Activity (Mus musculus [6]): 13%; Activity (MCF7 [7]): 60%; Ratio (MCF7 [8]): 5; Activity (Mus musculus [9]): Non-toxic
25%	C[C@H](CCCC(C)(C)O)[C@H]1CC[C@H]2/C(=C/C=C3\C[C@@H](O)[C@@H]4O[C@@H]4C3)CCC[C@]12C	16%	Activity (Mus musculus [10]): Non-toxic
5%	C[C@H](CCCC(C)(C)O)[C@H]1CC[C@H]2/C(=C/C=C3\C[C@@H](O)[C@H](O)[C@@H](O)C3)CCC[C@]12C	5%	
0.4%	C[C@H](CCCC(C)(C)O)[C@H]1CC[C@H]2/C(=C/C=C3/C[C@@H](O)[C@@H]4O[C@@H]4C3)CCC[C@]12C	1%	Activity (Mus musculus [11]): Non-toxic
0.4%	C[C@H](CCCC(C)(C)O)[C@H]1CC[C@H]2/C(=C/C=C3/C[C@@H](O)[C@H](O)[C@@H](O)C3)CCC[C@]12C	5%	
